Source: ChEMBL document CHEMBL5380852, “N'-Phenylacetohydrazide Derivatives as Potent Ebola Virus Entry Inhibitors with an Improved Pharmacokinetic Profile” (J Med Chem, 2023)
Activity calls are given as the source filed them. The rule behind the calls is not given here.

Assays:
Ebolavirus = assay: Antiviral activity against pseudotyped Ebola virus infected in HeLa cells preincubated for 1 hr followed by viral infection and measured after 48 hrs by steady-glo luciferase assay; assay type: functional, organism-based; conditions: Orthoebolavirus
In short: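 HeLa cells (2×10^4/well; DMEM, 10% FBS, 1% L-glutamine, 37 °C, 5% CO2) were pretreated with compound for 1 h at 37 °C, then given 5000 TCID50 of HIV-luciferase lentivirus pseudotyped with EBOV-GP. After 48 h, cells were washed, lysed and luciferase read. Primary screen was at 10 μM final. […] EC50 is the mean of three independent experiments, from normalized dose–response fits with 95% CI.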

[1] = Cytotoxicity against human HeLa cells assessed as reduction in cell viability incubated for 24 hrs by MTS assay; assay type: toxicity, cell-based
In short: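 HeLa cells (2×10^4/well) were grown in DMEM with 10% FBS and exposed to compound at 0–200 μM for 24 h. Viability was read by MTS reduction at 490 nm, as a percentage of untreated cells, and CC50 was derived.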

[2] = Cmax in BALB/c mouse plasma at 50 mg/kg, po measured upto 24 hrs by LC-MS/MS method; assay type: ADME, organism-based; design: dose 50 mg/kg, time < 24 hrs, route po; conditions: in vivo
In short: (§1)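 Male BALB/c mice aged 8–12 weeks (20–35 g) received one dose in a solution of 90% PBS pH 7.4, 5% solutol HS-15 and 5% NMP: 10 mg/kg i.p. or 50 mg/kg p.o. Three mice per time point, sampled up to 24 h. Plasma and brain were taken at each point and assayed by LC–MS/MS. Parameters came from noncompartmental analysis.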

[3] = Selectivity index, ratio of CC50 for african green monkey Vero E6 cells to EC50 for wild type Zaire EBOV mayinga; assay type: cell-based, Vero C1008; conditions: read-out: Ratio CC50/EC50
[4] = Tmax in BALB/c mouse brain at 10 mg/kg, ip measured upto 24 hrs by LC-MS/MS method; assay type: ADME, organism-based; conditions: in vivo; in short: as §1
[5] = Tmax in BALB/c mouse plasma at 50 mg/kg, po measured upto 24 hrs by LC-MS/MS method; assay type: ADME, organism-based; conditions: in vivo; in short: as §1
[6] = Tmax in BALB/c mouse plasma at 10 mg/kg, ip measured upto 24 hrs by LC-MS/MS method; assay type: ADME, organism-based; conditions: in vivo; in short: as §1
[7] = Selectivity index, ratio of CC50 for human HeLa cells to EC50 for pseudotyped Ebola virus infected in HeLa cells; assay type: toxicity, cell-based; conditions: read-out: Ratio CC50/EC50
[8] = Tmax in BALB/c mouse brain at 50 mg/kg, po measured upto 24 hrs by LC-MS/MS method; assay type: ADME, organism-based; conditions: in vivo; in short: as §1
[9] = AUClast in BALB/c mouse brain at 10 mg/kg, ip measured upto 24 hrs by LC-MS/MS method; assay type: ADME, organism-based; design: time < 24 hrs, dose 10 mg/kg, route ip; conditions: in vivo; in short: as §1
[10] = AUClast in BALB/c mouse plasma at 10 mg/kg, ip measured upto 24 hrs by LC-MS/MS method; assay type: ADME, organism-based; design: dose 10 mg/kg, time < 24 hrs, route ip; conditions: in vivo; in short: as §1
[11] = Inhibition of EBOV-GP to human C-terminal Flag tagged NPC1 protein protein interaction at 50 uM by ELISA
In short: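 GP particles were cleaved with thermolysin (250 μg/mL, 1 h, 37 °C; stopped with 1 mM phosphoramidon) and captured on plates by anti-GP mAb KZ52. Purified Flag-tagged human NPC1 domain C (10 μg/mL), expressed in HEK293T, was added with or without compound at 50 μM. Bound protein was detected with anti-Flag-HRP and TMB at 450 nm, n = 3.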

[12] = Cmax in BALB/c mouse brain at 50 mg/kg, po measured upto 24 hrs by LC-MS/MS method; assay type: ADME, organism-based; design: time < 24 hrs, dose 50 mg/kg, route po; conditions: in vivo; in short: as §1
[13] = AUClast in BALB/c mouse plasma at 50 mg/kg, po measured upto 24 hrs by LC-MS/MS method; assay type: ADME, organism-based; design: time < 24 hrs, dose 50 mg/kg, route po; conditions: in vivo; in short: as §1
[14] = AUClast in BALB/c mouse brain at 50 mg/kg, po measured upto 24 hrs by LC-MS/MS method; assay type: ADME, organism-based; design: dose 50 mg/kg, time < 24 hrs, route po; conditions: in vivo; in short: as §1
[15] = Cmax in BALB/c mouse brain at 10 mg/kg, ip measured upto 24 hrs by LC-MS/MS method; assay type: ADME, organism-based; design: time < 24 hrs, dose 10 mg/kg, route ip; conditions: in vivo; in short: as §1
[16] = Cmax in BALB/c mouse plasma at 10 mg/kg, ip measured upto 24 hrs by LC-MS/MS method; assay type: ADME, organism-based; design: dose 10 mg/kg, time < 24 hrs, route ip; conditions: in vivo; in short: as §1

SMILES | EC50 (Ebolavirus) [nM] | CC50 at 24 h [1] [nM] | Cmax [2] [ng/mL] | selectivity ratio [3] | Tmax [4] [h] | Tmax [5] [h] | Tmax [6] [min] | selectivity ratio [7] | Tmax [8] [h] | AUClast [9] [ng·h/mL] | AUClast [10] [ng·h/mL] | inhibition [11] | Cmax [12] [ng/mL] | AUClast [13] [ng·h/mL] | AUClast [14] [ng·h/mL] | Cmax [15] [ng/mL] | Cmax [16] [ng/mL]
CN(C)CCOc1ccc(/C(=C(/CCCl)c2ccccc2)c2ccccc2)cc1 [TOREMIFENE] | 70 | > 100000 |  |  |  |  |  |  |  |  |  |  |  |  |  |  | 
O=C(CCNCCN1CCN(Cc2ccccc2)CC1)NN(c1ccccc1)c1ccccc1 |  |  | 93.62 | 13.1 | 8 | 0.25 | 4.8 | 274 | 24 | 3886.74 | 83.83 | Active | 341.33 | 152.76 | 7109.56 |  | 
O=C(CCNCCC1CCN(Cc2ccccc2)CC1)NN(c1ccccc1)c1ccccc1 |  |  |  | 31.5 | 8 | 0.25 | 4.8 | 115 | 4 | 1142.02 | 559.47 |  |  |  |  | 51.03 | 283.42
